Experimental data reported in ChEMBL document CHEMBL3244382, “Structural requirements for antileukemic activity among the naturally occurring and semisynthetic maytansinoids” (J Med Chem, 1978).
Values after ≈ are worked out from the molar mass of the structure shown. Active and inactive are the calls of the source.

Legend:
[1] = system: Mus musculus; assay: Toxicity in PS mouse allografted with mouse P388 cells assessed as change in body weight at 3.1 ug/kg relative to control; assay type: organism-based; details: in vivo, 0.0031 mg/kg
Method in brief: (§1)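 P388 (PS) leukemia in mice, 6 mice per dose group. Weight change is the difference in grams between treated and control animals. Survivors are recorded on toxicity day, normally 4 days after the first injection.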

[2] = system: Mus musculus; assay: Toxicity in PS mouse allografted with mouse P388 cells assessed as survival at 50 ug/kg after 4 days; assay type: organism-based; details: in vivo, 0.05 mg/kg, 96 h
Method in brief: (§2)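 PS (P388) leukemic mice, six started per dose group. Toxicity scored as survivors on the toxicity day over the number of mice started. The toxicity day is normally 4 days after the first injection.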

[3] = system: Mus musculus; assay: Toxicity in PS mouse allografted with mouse P388 cells assessed as survival at 100 ug/kg after 4 days; assay type: organism-based; details: in vivo, 0.1 mg/kg, 96 h; method in brief: as §2
[4] = system: Mus musculus; assay: Toxicity in PS mouse allografted with mouse P388 cells assessed as survival at 25 ug/kg after 4 days; assay type: organism-based; details: in vivo, 0.025 mg/kg, 96 h; method in brief: as §2
[5] = system: Mus musculus; assay: Toxicity in PS mouse allografted with mouse P388 cells assessed as survival at 12.5 ug/kg after 4 days; assay type: organism-based; details: in vivo, 0.0125 mg/kg, 96 h; method in brief: as §2
[6] = system: Mus musculus; assay: Toxicity in PS mouse allografted with mouse P388 cells assessed as survival at 6.2 ug/kg after 4 days; assay type: organism-based; details: in vivo, 0.0062 mg/kg, 96 h; method in brief: as §2
[7] = system: Mus musculus; assay: Toxicity in PS mouse allografted with mouse P388 cells assessed as survival at 3.1 ug/kg after 4 days; assay type: organism-based; details: in vivo, 0.0031 mg/kg, 96 h; method in brief: as §2
[8] = system: Mus musculus; assay: Toxicity in PS mouse allografted with mouse P388 cells assessed as survival at 200 ug/kg after 4 days; assay type: organism-based; details: in vivo, 0.2 mg/kg, 96 h; method in brief: as §2
[9] = system: Mus musculus; assay: Toxicity in PS mouse allografted with mouse P388 cells assessed as survival at 1.8 ug/kg after 4 days; assay type: organism-based; details: in vivo, 0.0018 mg/kg, 96 h; method in brief: as §2
[10] = system: Mus musculus; assay: Toxicity in PS mouse allografted with mouse P388 cells assessed as survival at 0.9 ug/kg after 4 days; assay type: organism-based; details: in vivo, 0.0009 mg/kg, 96 h; method in brief: as §2
[11] = system: Mus musculus; assay: Toxicity in PS mouse allografted with mouse P388 cells assessed as change in body weight at 100 ug/kg relative to control; assay type: organism-based; details: in vivo, 0.1 mg/kg; method in brief: as §1
[12] = system: Mus musculus; assay: Toxicity in PS mouse allografted with mouse P388 cells assessed as change in body weight at 50 ug/kg relative to control; assay type: organism-based; details: in vivo, 0.05 mg/kg; method in brief: as §1
[13] = system: Mus musculus; assay: Toxicity in PS mouse allografted with mouse P388 cells assessed as change in body weight at 25 ug/kg relative to control; assay type: organism-based; details: in vivo, 0.025 mg/kg; method in brief: as §1
[14] = system: Mus musculus; assay: Toxicity in PS mouse allografted with mouse P388 cells assessed as change in body weight at 12.5 ug/kg relative to control; assay type: organism-based; details: in vivo, 0.0125 mg/kg; method in brief: as §1
[15] = system: Mus musculus; assay: Toxicity in PS mouse allografted with mouse P388 cells assessed as change in body weight at 6.2 ug/kg relative to control; assay type: organism-based; details: in vivo, 0.0062 mg/kg; method in brief: as §1
[16] = system: Mus musculus; assay: Toxicity in PS mouse allografted with mouse P388 cells assessed as change in body weight at 200 ug/kg relative to control; assay type: organism-based; details: in vivo, 0.2 mg/kg; method in brief: as §1
[17] = system: Mus musculus; assay: Toxicity in PS mouse allografted with mouse P388 cells assessed as change in body weight at 1.8 ug/kg relative to control; assay type: organism-based; details: in vivo, 0.0018 mg/kg; method in brief: as §1
[18] = system: Mus musculus; assay: Toxicity in PS mouse allografted with mouse P388 cells assessed as change in body weight at 0.9 ug/kg relative to control; assay type: organism-based; details: in vivo, 0.0009 mg/kg; method in brief: as §1
[19] = system: P388; assay: Antitumor activity against mouse P388 cells allografted in PS mouse assessed as median survival time at 100 ug/kg relative to control; assay type: functional
Method in brief: (§3)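 P388 leukemia (PS) in mice, six mice started per dose group. Read-out is T/C: median survival time of the treated group divided by that of the untreated control group, expressed as a percent. The NIH protocol counts a compound as active when T/C > 125%.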

[20] = system: P388; assay: Antitumor activity against mouse P388 cells allografted in PS mouse assessed as median survival time at 50 ug/kg relative to control; assay type: functional; method in brief: as §3
[21] = system: P388; assay: Antitumor activity against mouse P388 cells allografted in PS mouse assessed as median survival time at 25 ug/kg relative to control; assay type: functional; method in brief: as §3
[22] = system: P388; assay: Antitumor activity against mouse P388 cells allografted in PS mouse assessed as median survival time at 12.5 ug/kg relative to control; assay type: functional; method in brief: as §3
[23] = system: P388; assay: Antitumor activity against mouse P388 cells allografted in PS mouse assessed as median survival time at 6.2 ug/kg relative to control; assay type: functional; method in brief: as §3
[24] = system: P388; assay: Antitumor activity against mouse P388 cells allografted in PS mouse assessed as median survival time at 3.1 ug/kg relative to control; assay type: functional; method in brief: as §3
[25] = system: P388; assay: Antitumor activity against mouse P388 cells allografted in PS mouse assessed as median survival time at 200 ug/kg relative to control; assay type: functional; method in brief: as §3
[26] = system: P388; assay: Antitumor activity against mouse P388 cells allografted in PS mouse assessed as median survival time at 1.8 ug/kg relative to control; assay type: functional; method in brief: as §3
[27] = system: P388; assay: Antitumor activity against mouse P388 cells allografted in PS mouse assessed as median survival time at 0.9 ug/kg relative to control; assay type: functional; method in brief: as §3
[28] = system: KB; assay: Cytotoxicity against human KB cells; assay type: functional; details: read-out: ED50 (the source's name)
[29] = target: Tubulin (Homo sapiens) (UniProt P68371+Q9H4B7+P0DPH7+P68366+Q13509+Q71U36+P04350+Q3ZCM7+P07437+P68363+Q9BQE3+Q6PEY2+Q13885+Q9BVA1+Q9BUF5); assay: Inhibition of brain tubulin polymerization (unknown origin) at 37 degC by spectrophotometry
[30] = system: Paracentrotus lividus; assay: Antimitotic activity against sea urchin eggs assessed as drug level causing inhibition of mitosis; assay type: functional; details: Egg
[31] = system: Mus musculus; assay: Toxicity in PS mouse allografted with mouse P388 cells assessed as change in body weight at 0.8 ug/kg relative to control; assay type: organism-based; details: in vivo, 0.0008 mg/kg
Method in brief: (§4)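 PS (P388 leukemia) mice, six per dose group. Toxicity read as the difference in grams between the weights of treated and control animals.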

[32] = system: Mus musculus; assay: Toxicity in PS mouse allografted with mouse P388 cells assessed as change in body weight at 0.4 ug/kg relative to control; assay type: organism-based; details: in vivo, 0.0004 mg/kg; method in brief: as §4
[33] = system: Mus musculus; assay: Toxicity in PS mouse allografted with mouse P388 cells assessed as change in body weight at 0.2 ug/kg relative to control; assay type: organism-based; details: in vivo, 0.0002 mg/kg; method in brief: as §4
[34] = system: Mus musculus; assay: Toxicity in PS mouse allografted with mouse P388 cells assessed as survival at 0.8 ug/kg after 4 days; assay type: organism-based; details: in vivo, 0.0008 mg/kg, 96 h; method in brief: as §2
[35] = system: Mus musculus; assay: Toxicity in PS mouse allografted with mouse P388 cells assessed as survival at 0.4 ug/kg after 4 days; assay type: organism-based; details: in vivo, 0.0004 mg/kg, 96 h; method in brief: as §2
[36] = system: Mus musculus; assay: Toxicity in PS mouse allografted with mouse P388 cells assessed as survival at 0.2 ug/kg after 4 days; assay type: organism-based; details: in vivo, 0.0002 mg/kg, 96 h; method in brief: as §2
[37] = system: Mus musculus; assay: Toxicity in PS mouse allografted with mouse P388 cells assessed as survival at 6.3 ug/kg after 4 days; assay type: organism-based; details: in vivo, 0.0063 mg/kg, 96 h; method in brief: as §2
[38] = system: Mus musculus; assay: Toxicity in PS mouse allografted with mouse P388 cells assessed as survival at 1.1 ug/kg after 4 days; assay type: organism-based; details: in vivo, 0.0011 mg/kg, 96 h; method in brief: as §2
[39] = system: Mus musculus; assay: Toxicity in PS mouse allografted with mouse P388 cells assessed as change in body weight at 6.3 ug/kg relative to control; assay type: organism-based; details: in vivo, 0.0063 mg/kg; method in brief: as §1
[40] = system: Mus musculus; assay: Toxicity in PS mouse allografted with mouse P388 cells assessed as change in body weight at 1.1 ug/kg relative to control; assay type: organism-based; details: in vivo, 0.0011 mg/kg; method in brief: as §1
[41] = system: P388; assay: Antitumor activity against mouse P388 cells allografted in PS mouse assessed as median survival time at 0.8 ug/kg relative to control; assay type: functional; method in brief: as §3
[42] = system: P388; assay: Antitumor activity against mouse P388 cells allografted in PS mouse assessed as median survival time at 0.4 ug/kg relative to control; assay type: functional; method in brief: as §3
[43] = system: P388; assay: Antitumor activity against mouse P388 cells allografted in PS mouse assessed as median survival time at 0.2 ug/kg relative to control; assay type: functional; method in brief: as §3
[44] = system: P388; assay: Antitumor activity against mouse P388 cells allografted in PS mouse assessed as median survival time at 6.3 ug/kg relative to control; assay type: functional; method in brief: as §3
[45] = system: P388; assay: Antitumor activity against mouse P388 cells allografted in PS mouse assessed as median survival time at 1.1 ug/kg relative to control; assay type: functional; method in brief: as §3

COc1cc2cc(c1Cl)N(C)C(=O)C[C@H](OC(=O)CBr)[C@]1(C)O[C@H]1[C@H](C)[C@@H]1C[C@@](O)(NC(=O)O1)[C@H](OC)/C=C/C=C(\C)C2
Activity [1]: -0.2 g | Activity [2]: Non-toxic | Activity [3]: Non-toxic | Activity [4]: Non-toxic | Activity [5]: Non-toxic | Activity [6]: Non-toxic | Activity [7]: Non-toxic | Activity [8]: Toxic | Activity [9]: Non-toxic | Activity [10]: Non-toxic | Activity [11]: -1.3 g | Activity [12]: -0.3 g | Activity [13]: -0.5 g | Activity [14]: -0.3 g | Activity [15]: 0.2 g | Activity [16]: -2.5 g | Activity [17]: -0.6 g | Activity [18]: -0.4 g | T/C [19]: 232% | T/C [20]: 189% | T/C [21]: 162% | T/C [22]: 153% | T/C [23]: 146% | T/C [24]: 130% | T/C [25]: < 80% | T/C [26]: 131% | T/C [27]: 129% | EC50 [28]: 0.00044 µg/mL (≈ 0.000641 µM) | inhibition [29]: Active | Activity [30]: 1 ×10⁻⁸ mol/L

COc1cc2cc(c1Cl)N(C)C(=O)/C=C/[C@]1(C)O[C@H]1[C@H](C)[C@@H]1C[C@@](O)(NC(=O)O1)[C@H](OC)/C=C/C=C(\C)C2
Activity [1]: 0.4 g | Activity [31]: 2.8 g | Activity [32]: 2.5 g | Activity [33]: 2.1 g | Activity [2]: Non-toxic | Activity [3]: Non-toxic | Activity [4]: Non-toxic | Activity [5]: Non-toxic | Activity [7]: Non-toxic | Activity [34]: Non-toxic | Activity [35]: Non-toxic | Activity [36]: Non-toxic | Activity [37]: Non-toxic | Activity [38]: Non-toxic | Activity [11]: 1 g | Activity [12]: 2.6 g | Activity [13]: 1.7 g | Activity [14]: 1 g | Activity [39]: 0.3 g | Activity [40]: 2 g | T/C [19]: 110% | T/C [20]: <80% | T/C [21]: <80% | T/C [22]: <80% | T/C [24]: 90% | T/C [41]: 90% | T/C [42]: 90% | T/C [43]: 90% | T/C [44]: <80% | T/C [45]: 90% | EC50 [28]: 0.025 µg/mL (≈ 0.0457 µM) | inhibition [29]: Active | Activity [30]: 1 µM
